{"source": "PubChem BioAssay AID623971", "about": "(Broad Institute, 2012)", "note": "Values joined by “and” are separate entries in the source; they are usually repeats but may differ in a detail not shown here. Equal entries are not always repeated. Active and inactive are the calls of the source.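 Rule for the calls: active = compounds lowering yeast growth whose fitted half-maximal concentration is at most twice the top tested dose; inconclusive = flat curve with moderate growth inhibition, or a poor curve fit; inactive = the rest.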", "data": [{"system": "not listed separately", "test": "yeast growth reduction with glucose carbon source – OD600, powder samples, set 3, dose response (AID 623971)", "conditions": "S. cerevisiae growth in glucose, OD600, 48 h; at 3 µM (top of the series)", "method_in_brief": "(§1)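 Medium: CSM growth medium supplemented with glucose; Material: Saccharomyces cerevisiae yeast cells, whole-organism growth assay; Dosing: test compounds transferred into wells by pin tool; Benchmarks: positive control amphotericin B at 10 µM; Schedule: 48 h at 30 °C without shaking; Technique: OD600 absorbance.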", "values": [{"smiles": "CCOC(=O)N1C(=O)C2(CCCCC2)N(c2ccc(C#N)cc2)C1=S", "activity change, negative = growth inhibition": "-21.5% (inactive)"}, {"smiles": "CCOC(=O)N1C(=O)C2(CCCCC2)N(c2ccc(F)cc2)C1=S", "activity change, negative = growth inhibition": "-4.53% (inactive)"}, {"smiles": "CCOC(=O)N1C(=O)C2(CCCCC2)N(c2ccccc2)C1=S", "activity change, negative = growth inhibition": "-11.6% (inactive)"}, {"smiles": "CCOC(=O)N1C(=O)C2(CCCCC2)N(c2cccc(C)c2)C1=S", "activity change, negative = growth inhibition": "-4.85% (inactive)"}, {"smiles": "C/C=C/[C@@H]1[C@H]2C[C@@H](C)CC[C@@H]2C(C)=C[C@H]1C(=O)c1c(O)c(-c2ccc(O)cc2)c[nH]c1=O", "activity change, negative = growth inhibition": "-5.04% (inactive)"}, {"smiles": "CCOC(=O)N1C(=O)C2(CCCCC2)N(c2ccc(Cl)cc2)C1=S", "activity change, negative = growth inhibition": "-15.5% (inactive)"}, {"smiles": "CCOC(=O)N1C(=O)C2(CCCCC2)N(c2ccc(C)cc2)C1=S", "activity change, negative = growth inhibition": "-5.09% (inactive) and -19.8% (inactive)"}]}, {"system": "S. cerevisiae growth in glucose, OD600, 48 h", "test": "yeast growth reduction with glucose carbon source – OD600, powder samples, set 3, dose response (AID 623971)", "conditions": "not given", "method_in_brief": "as §1", "units": {"AC50": "nM"}, "values": [{"smiles": "CC1/C=C/C=C\\C=C\\C=C\\C=C\\C=C\\C=C\\C(O[C@H]2OC(C)C(O)C(N)C2O)CC2OC(O)(CC(O)CC(O)C(O)CCC(O)CC(O)CC(=O)OC(C)C(C)C1O)CC(O)C2C(=O)O", "note": "(stereo partly drawn)", "AC50": 384}]}]}
